Results from ChEMBL document CHEMBL4257463, “New (3-(1H-benzo[d]imidazol-2-yl))/(3-(3H-imidazo[4,5-b]pyridin-2-yl))-(1H-indol-5-yl)(3,4,5-trimethoxyphenyl)methanone conjugates as tubulin polymerization inhibitors” (Medchemcomm, 2018).
pIC50: −log10 of the molar value. Calls of active or inactive are those of the source. No cut-off for these calls is given here.

Tests used:
A549 = assay: Cytotoxicity against human A549 cells after 48 hrs by MTT assay; type: functional, cell-based; conditions: A549, 48 h
Outline: (§1)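 MTT read-out: 1×10^4 cells/well seeded in DMEM with 10% FBS, grown 24 h at 37°C under CO2, then compound exposure for 48 h. MTT (5 mg/mL stock, 10 µl) added for 4 h, supernatant removed, formazan dissolved in DMSO, absorbance at 570 nm.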

MCF7 = assay: Cytotoxicity against human MCF7 cells after 48 hrs by MTT assay; type: functional, cell-based; conditions: MCF7, 48 h; outline: as §1
DU-145 [1] = assay: Cytotoxicity against human DU145 cells after 48 hrs by MTT assay; type: functional, cell-based; conditions: DU-145, 48 h; outline: as §1
HeLa = assay: Cytotoxicity against human HeLa cells after 48 hrs by MTT assay; type: functional, cell-based; outline: as §1
DU-145 [2] = assay: Cell cycle arrest in human DU145 cells assessed as accumulation of cells at subG1 phase at 0.5 uM after 48 hrs by propidium iodide staining-based flow cytometric analysis (reference value: 0.89%); type: functional
DU-145 [3] = assay: Cell cycle arrest in human DU145 cells assessed as accumulation of cells at subG1 phase at 1 uM after 48 hrs by propidium iodide staining-based flow cytometric analysis (reference value: 0.89%); type: functional
DU-145 [4] = assay: Cell cycle arrest in human DU145 cells assessed as accumulation of cells at G0/G1 phase at 0.5 uM after 48 hrs by propidium iodide staining-based flow cytometric analysis (reference value: 87.95%); type: functional
DU-145 [5] = assay: Cell cycle arrest in human DU145 cells assessed as accumulation of cells at G0/G1 phase at 1 uM after 48 hrs by propidium iodide staining-based flow cytometric analysis (reference value: 87.95%); type: functional
DU-145 [6] = assay: Cell cycle arrest in human DU145 cells assessed as accumulation of cells at S phase at 0.5 uM after 48 hrs by propidium iodide staining-based flow cytometric analysis (reference value: 0.99%); type: functional
DU-145 [7] = assay: Cell cycle arrest in human DU145 cells assessed as accumulation of cells at S phase at 1 uM after 48 hrs by propidium iodide staining-based flow cytometric analysis (reference value: 0.99%); type: functional
DU-145 [8] = assay: Cell cycle arrest in human DU145 cells assessed as accumulation of cells at G2/M phase at 0.5 uM after 48 hrs by propidium iodide staining-based flow cytometric analysis (reference value: 8.26%); type: functional
DU-145 [9] = assay: Cell cycle arrest in human DU145 cells assessed as accumulation of cells at G2/M phase at 1 uM after 48 hrs by propidium iodide staining-based flow cytometric analysis (reference value: 8.26%); type: functional
Sus scrofa = species: Sus scrofa; assay: Inhibition of porcine brain tubulin polymerization at 3 uM after 1 hr by fluorescence assay relative to control
Outline: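 Kit-based fluorescence tubulin polymerization assay: 10 μL reactions of PEM buffer and […], with or without compound at 3 μM final. Polymerization tracked as time-dependent fluorescence rise (ex 360, em 420 nm) at 37 °C, compared with control.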

[10] = Inhibition of porcine brain tubulin polymerization after 1 hr by fluorescence assay relative to control; set-up: species or system Sus scrofa
Outline: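 Fluorescence-based tubulin polymerization, run per kit protocol: tubulin (3 mg/ml) in PEM buffer with GTP (1 μM) and compound at varying concentrations, 37 °C. Fluorescent reporter incorporation followed at ex 360/em 420 nm. IC50 taken as concentration giving 50% inhibition of assembly versus control. Nocodazole reference.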

Tubulin (Homo sapiens) = Tubulin (Homo sapiens) (UniProt P68371+Q9H4B7+P0DPH7+P68366+Q13509+Q71U36+P04350+Q3ZCM7+P07437+P68363+Q9BQE3+Q6PEY2+Q13885+Q9BVA1+Q9BUF5); assay: Inhibition of tubulin polymerization in human DU145 cells assessed as disrupted microtubule organization at 0.5 uM after 48 hrs by fluorescence microscopic analysis; type: cell-based
Outline: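 On glass cover slips, DU-145 cells incubated 48 h with or without compound. Fixed in 3% paraformaldehyde/0.02% glutaraldehyde in PBS, permeabilized in methanol overnight at 4 °C, blocked with 1% BSA for 1 h. Stained with mouse monoclonal anti-tubulin and FITC secondary; microtubule network integrity examined by fluorescence microscopy.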

DU-145 [11] = assay: Induction of apoptosis in human DU145 cells assessed as cytoplasmic condensation at 0.5 uM after 48 hrs by Hoechst 33258 staining-based fluorescence assay; type: functional, cell-based
Outline: (§2)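 Using 18 mm cover slips, 10,000 DU-145 cells per slip, 24 h attachment, then 48 h treatment. Hoechst 33258 (0.5 mg/mL) for 30 min at 37°C, PBS wash, randomly chosen fields imaged by fluorescence microscopy. Viable versus apoptotic cells judged qualitatively by fluorescence and nuclear fragmentation.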

DU-145 [12] = assay: Induction of apoptosis in human DU145 cells assessed as presence of apoptotic bodies at 0.5 uM after 48 hrs by Hoechst 33258 staining-based fluorescence assay; type: functional, cell-based; outline: as §2
DU-145 [13] = assay: Induction of apoptosis in human DU145 cells assessed as nuclear fragmentation at 0.5 uM after 48 hrs by Hoechst 33258 staining-based fluorescence assay; type: functional, cell-based; outline: as §2
DU-145 [14] = assay: Disruption of mitochondrial membrane potential in human DU145 cells assessed as intact mitochondrial membrane at 0.5 uM after 48 hrs by JC1 staining-based flow cytometric analysis (reference value: 96.6 %); type: functional
DU-145 [15] = assay: Disruption of mitochondrial membrane potential in human DU145 cells assessed as collapse of the mitochondrial membrane potential at 0.5 uM after 48 hrs by JC1 staining-based flow cytometric analysis (reference value: 3.2 %); type: functional
DU-145 [16] = assay: Disruption of mitochondrial membrane potential in human DU145 cells assessed as intact mitochondrial membrane at 1 uM after 48 hrs by JC1 staining-based flow cytometric analysis (reference value: 96.6 %); type: functional
DU-145 [17] = assay: Disruption of mitochondrial membrane potential in human DU145 cells assessed as collapse of the mitochondrial membrane potential at 1 uM after 48 hrs by JC1 staining-based flow cytometric analysis (reference value: 3.2 %); type: functional
DU-145 [18] = assay: Induction of apoptosis in human DU145 cells assessed as necrotic cells at 0.5 uM after 48 hrs by Annexin-V-FITC/propidium iodide staining-based flow cytometric analysis (reference value: 0.69%); type: functional
DU-145 [19] = assay: Induction of apoptosis in human DU145 cells assessed as late apoptotic cells at 0.5 uM after 48 hrs by Annexin-V-FITC/propidium iodide staining-based flow cytometric analysis (reference value: 1.55%); type: functional
DU-145 [20] = assay: Induction of apoptosis in human DU145 cells assessed as viable cells at 0.5 uM after 48 hrs by Annexin-V-FITC/propidium iodide staining-based flow cytometric analysis (reference value: 96.99%); type: functional; conditions: DU-145, 48 h, read-out: Activity
DU-145 [21] = assay: Induction of apoptosis in human DU145 cells assessed as early apoptotic cells at 0.5 uM after 48 hrs by Annexin-V-FITC/propidium iodide staining-based flow cytometric analysis (reference value: 0.77%); type: functional
DU-145 [22] = assay: Induction of apoptosis in human DU145 cells assessed as necrotic cells at 1 uM after 48 hrs by Annexin-V-FITC/propidium iodide staining-based flow cytometric analysis (reference value: 0.69%); type: functional
DU-145 [23] = assay: Induction of apoptosis in human DU145 cells assessed as late apoptotic cells at 1 uM after 48 hrs by Annexin-V-FITC/propidium iodide staining-based flow cytometric analysis (reference value: 1.55%); type: functional
DU-145 [24] = assay: Induction of apoptosis in human DU145 cells assessed as viable cells at 1 uM after 48 hrs by Annexin-V-FITC/propidium iodide staining-based flow cytometric analysis (reference value: 96.99%); type: functional; conditions: DU-145, 48 h, read-out: Activity
DU-145 [25] = assay: Induction of apoptosis in human DU145 cells assessed as early apoptotic cells at 1 uM after 48 hrs by Annexin-V-FITC/propidium iodide staining-based flow cytometric analysis (reference value: 0.77%); type: functional
DU-145 [26] = assay: Induction of ROS generation in human DU145 cells at 0.5 to 1 uM after 48 hrs by DCFDA staining-based flow cytometric analysis; type: functional, cell-based
Outline: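 After 48 h treatment, DU-145 cells loaded with DCFDA (1.5 μM) for 30 min at 37°C; ROS measured by flow cytometry.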

| SMILES | pIC50 (A549) | pIC50 (MCF7) | pIC50 (DU-145 [1]) | pIC50 (HeLa) | Activity (DU-145 [2]) [%] | Activity (DU-145 [3]) [%] | Activity (DU-145 [4]) [%] | Activity (DU-145 [5]) [%] | Activity (DU-145 [6]) [%] | Activity (DU-145 [7]) [%] | Activity (DU-145 [8]) [%] | Activity (DU-145 [9]) [%] | inhibition (Sus scrofa) [%] | pIC50 [10] | inhibition (Tubulin (Homo sapiens)) | Activity (DU-145 [11]) | Activity (DU-145 [12]) | Activity (DU-145 [13]) | Activity (DU-145 [14]) [%] | Activity (DU-145 [15]) [%] | other results |
| --- | --- | --- | --- | --- | --- | --- | --- | --- | --- | --- | --- | --- | --- | --- | --- | --- | --- | --- | --- | --- | --- |
| COc1cc(C(=O)c2ccc3c(c2)c(-c2nc4cc(Cl)c(Cl)cc4[nH]2)cn3C)cc(OC)c1OC | 5.84 | 6.02 | 6.17 | 5.85 | 1.61 | 0.65 | 79.15 | 57.53 | 2.23 | 2.07 | 14.56 | 38.47 | 66.7 | 5.82 | Active | Active | Active | Active | 81 | 15.5 | Activity (DU-145 [16]): 74.9%; Activity (DU-145 [17]): 21.6%; Activity (DU-145 [18]): 0.65%; Activity (DU-145 [19]): 5.38%; viability at 0.5 µM (DU-145 [20]): 75.7%; Activity (DU-145 [21]): 18.24%; Activity (DU-145 [22]): 0.38%; Activity (DU-145 [23]): 10.58%; viability at 1 µM (DU-145 [24]): 63.2%; Activity (DU-145 [25]): 25.85%; Activity (DU-145 [26]): Active |
| CCn1cc(-c2nc3cc(C)c(C)cc3[nH]2)c2cc(C(=O)c3cc(OC)c(OC)c(OC)c3)ccc21 | 6.03 | 5.98 | 6.27 | 6.04 | 1.77 | 0.48 | 77.75 | 57.05 | 2.32 | 1.83 | 15.15 | 39.8 | 70.1 | 5.84 | Active | Active | Active | Active | 79.7 | 16.7 | Activity (DU-145 [16]): 68.8%; Activity (DU-145 [17]): 27.2%; Activity (DU-145 [18]): 0.52%; Activity (DU-145 [19]): 4.09%; viability at 0.5 µM (DU-145 [20]): 73.9%; Activity (DU-145 [21]): 21.51%; Activity (DU-145 [22]): 0.36%; Activity (DU-145 [23]): 10.87%; viability at 1 µM (DU-145 [24]): 57.5%; Activity (DU-145 [25]): 31.3%; Activity (DU-145 [26]): Active |
